# According to article PMC4101887 (Cancer investigation, 2011):
# How the values were obtained:
# [1] = Plasma pharmacokinetics of gemcitabine; format: in vivo, human; conditions: for Tmax / AUC / Cmax: human, plasma, intravenous; for Cmax: Gemcitabine Cmax; for effect of multiple doses of lonafarnib on the pharmacokinetics of gemcitabine: Day 15 versus Day 1
# [2] = Multiple-dose plasma pharmacokinetics of lonafarnib; format: in vivo, human; conditions: for AUC / Cmax / Tmax / half-life: human, plasma, oral; for AUC: Lonafarnib AUC (τ), 12 hour dosing interval; for Cmax: Lonafarnib Cmax; for Tmax: Lonafarnib Tmax (median); for half-life: Lonafarnib T½
# How it was run: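 Patients with advanced cancer took oral drug twice daily with food continuously, plus 30 min IV gemcitabine on days 1, 8, 15 of 28-day cycles. The evening dose was withheld on […]. Plasma was sampled on day 15 of cycles 1 and 2, pre-dose and to 24 h. LC-MS/MS had LLOQ 5.00 ng/mL.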
# [3] = target: farnesyl transferase (Homo sapiens, UniProt P49354+P49356); assay: Prelamin A accumulation in buccal mucosal cells; format: in vivo; conditions: buccal mucosal swabs, cycle 1 day 15 versus day 1; 10 of 17 samples
# [4] = lonafarnib 100 mg BID+gemcitabine 750 mg/m2, cycle 1 day 15, n=4
# [5] = lonafarnib 100 mg BID+gemcitabine 750 mg/m2, cycle 2 day 15, n=3
# [6] = lonafarnib 100 mg BID+gemcitabine 1000 mg/m2, cycle 1 day 15, n=3
# [7] = lonafarnib 200 mg BID+gemcitabine 600 mg/m2, cycle 2 day 15, n=4
smiles,measurement,setting,value
Nc1ccn([C@@H]2O[C@H](CO)[C@@H](O)C2(F)F)c(=O)n1 [Gemcitabine],Tmax,"[1]; 600 mg/m2, Gemcitabine Tmax (median), lonafarnib 200 mg BID+gemcitabine 600 mg/m2, cycle 1 Day 1 (gemcitabine alone), n=6",22.8 min
same,AUC,"[1]; 750 mg/m2, Gemcitabine AUC (τ), lonafarnib 100 mg BID+gemcitabine 750 mg/m2, cycle 1 Day 1 (gemcitabine alone), n=4",5380 ng·h/mL
same,Tmax,"[1]; 750 mg/m2, Gemcitabine Tmax (median), lonafarnib 100 mg BID+gemcitabine 750 mg/m2, cycle 1 Day 1 (gemcitabine alone), n=4",30 min
same,Tmax,"[1]; 750 mg/m2, Gemcitabine Tmax (median), lonafarnib 150 mg BID+gemcitabine 750 mg/m2, cycle 1 Day 1 (gemcitabine alone), n=2",15 min
same,Tmax,"[1]; 1000 mg/m2, Gemcitabine Tmax (median), lonafarnib 100 mg BID+gemcitabine 1000 mg/m2, cycle 1 Day 1 (gemcitabine alone), n=2",22.8 min
same,AUC,"[1]; Gemcitabine AUC (τ), lonafarnib 100 mg BID+gemcitabine 750 mg/m2, cycle 1 Day 15 (with lonafarnib), n=4",7890 ng·h/mL
same,AUC,"[1]; Gemcitabine AUC (τ), lonafarnib 100 mg BID+gemcitabine 1000 mg/m2, cycle 1 Day 15 (with lonafarnib), n=3",5060 ng·h/mL
same,AUC,"[1]; Gemcitabine AUC (τ), lonafarnib 200 mg BID+gemcitabine 600 mg/m2, cycle 1 Day 15 (with lonafarnib), n=7",4970 ng·h/mL
same,Cmax,"[1]; lonafarnib 100 mg BID+gemcitabine 750 mg/m2, cycle 1 Day 15 (with lonafarnib), n=4",15000 ng/mL
same,Cmax,"[1]; lonafarnib 100 mg BID+gemcitabine 1000 mg/m2, cycle 1 Day 15 (with lonafarnib), n=3",9800 ng/mL
same,Cmax,"[1]; lonafarnib 200 mg BID+gemcitabine 600 mg/m2, cycle 1 Day 15 (with lonafarnib), n=7",11200 ng/mL
same,Tmax,"[1]; Gemcitabine Tmax (median), lonafarnib 100 mg BID+gemcitabine 750 mg/m2, cycle 1 Day 15 (with lonafarnib), n=4",30 min
same,Tmax,"[1]; Gemcitabine Tmax (median), lonafarnib 100 mg BID+gemcitabine 1000 mg/m2, cycle 1 Day 15 (with lonafarnib), n=3",15 min
same,Tmax,"[1]; Gemcitabine Tmax (median), lonafarnib 200 mg BID+gemcitabine 600 mg/m2, cycle 1 Day 15 (with lonafarnib), n=7",15 min
NC(=O)N1CCC(CC(=O)N2CCC([C@H]3c4ncc(Br)cc4CCc4cc(Cl)cc(Br)c43)CC2)CC1 [Lonafarnib],AUC,[2]; [4],6000 ng·h/mL
same,AUC,[2]; [5],6030 ng·h/mL
same,AUC,[2]; [6],8200 ng·h/mL
same,AUC,[2]; [7],14500 ng·h/mL
same,Cmax,[2]; [4],717 ng/mL
same,Cmax,[2]; [5],757 ng/mL
same,Cmax,[2]; [6],1010 ng/mL
same,Cmax,[2]; [7],1880 ng/mL
same,Tmax,[2]; [4],5 h
same,Tmax,[2]; [5],4 h
same,Tmax,[2]; [6],4 h
same,Tmax,[2]; [7],5 h
same,half-life,[2]; [4],313 min
same,half-life,[2]; [5],210 min
same,half-life,[2]; [6],228 min
same,half-life,[2]; [7],287 min
same,"90% confidence interval for the AUC(τ) point estimate, Cycle 2 Day 15 to Cycle 1 Day 15",[2]; log-transformed data,76.2–145%
same,"AUC(τ) point estimate, Cycle 2 Day 15 compared to Cycle 1 Day 15",[2]; log-transformed data,105%
same,"mean total body clearance (CL/F), range over dose levels",[2]; twice daily multiple doses with weekly gemcitabine,163 to 594 mL/min
same,effect of multiple doses of lonafarnib on the pharmacokinetics of gemcitabine,[1],no apparent effect
same,effect of multiple doses of lonafarnib on the pharmacokinetics of gemcitabine,[1]; listed as lonafarnib,no important effect
same,samples showing prelamin A accumulation after treatment,[3],59%
